Experimental data of several laboratories.
Protocols differ between the studies behind these lines.
Read-out: cell growth or viability

| Compound | cell line | assay | conditions | IC50 [µM] |
| --- | --- | --- | --- | --- |
| COc1cc2c3c(n(CCCNCCO)c(=O)c2cc1OC)-c1nc2c(cc1C3=O)OCO2 | RS4-11 | MTS | 72 h | 0.034 |
| CNC(=O)c1cc(Oc2ccc(NC(=O)Nc3ccc(Cl)c(C(F)(F)F)c3)cc2)ccn1 | NCI-H460 | MTT | 72 h | 3.81 |
| N#Cc1cccc(C=NNC(=N)NN=Cc2cccc(C#N)c2)c1 | L6 | resazurin | 70 h | 6.65 |
| COc1cc2c(cc1OC)-c1cc3ccc(OC)c(OCCN)c3c[n+]1CC2 | NCI-H460 | MTT | 72 h | > 80 |
| N#Cc1cc(/C=N/NC(=N)N/N=C/c2ccc(OC(F)(F)F)cc2)ccc1F | L6 | resazurin | 70 h | 7.05 |
| COc1cc2c3c(n(CCCNC(C)C)c(=O)c2cc1OC)-c1nc2c(cc1C3=O)OCO2 | RS4-11 | MTS | 72 h | 0.053 |
| Cc1cc(/C=C/C#N)cc(C)c1Nc1ccnc(Nc2ccc(C#N)cc2)n1 | HK-1 | MTT | 48 h | 7.59 |
| CC12C(=O)Nc3ccccc3C(=O)CCN1C(=O)c1ccccc12 (centres unmarked) | L6 | – | – | > 300 |
| N#Cc1cccc(CC=NNC(=N)NN=CCc2cccc(C#N)c2)c1 | L6 | resazurin | 70 h | 2.63 |
| C=C(F)C(=O)N1CCN(c2nc(OC[C@@H]3CCCN3C)nc3c2CCN(c2cccc4cccc(Cl)c24)C3)C[C@@H]1CC#N | A-427 | ATP luminescence | 3D culture | > 1 |
| CCOC(=O)c1ccc2c(c1)C(=O)CCN1C(=O)c3ccccc3C1C(=O)N2 (centres unmarked) | L6 | – | – | > 260 |
| COc1cc2nc(N3CCN(C(=O)C4COc5ccccc5O4)CC3)nc(N)c2cc1OC (centres unmarked) | HNE1 | MTT | 48 h | 22.4 |
| Cc1c(C(=O)O)ccc2c3n(nc12)[C@@H]1[C@H](C3)N(CC2CC2)[C@@]2(C(=O)Nc3cc(Cl)ccc32)[C@H]1c1cccc(Cl)c1F | Colon 26 | resazurin | 72 h | 0.259 |
| CO[C@]12C[C@@H](COC(=O)c3cncc(Br)c3)CN(C)[C@@H]1Cc1cn(C)c3cccc2c13 | HNE1 | MTT | 48 h | 1.45 |
| O=C1c2ccccc2C23C(=O)Nc4ccccc4C2(O)CCN13 (centres unmarked) | L6 | – | – | > 330 |
| N=C(NN=CCc1ccc(OC(F)F)cc1)NN=CCc1ccc(OC(F)F)cc1 | L6 | resazurin | 70 h | 2.03 |
| O=C1CCN2C(=O)c3cc(F)c(F)cc3C2C(=O)Nc2ccccc21 (centres unmarked) | L6 | – | – | > 290 |
| CC1(C)CCC(CN2CCN(c3ccc(C(=O)NS(=O)(=O)c4ccc(NCC5CCOCC5)c([N+](=O)[O-])c4)c(Oc4cnc5[nH]ccc5c4)c3)CC2)=C(c2ccc(Cl)cc2)C1 | RS4-11 | ATP luminescence | 48 h | 0.0045 |
| O=C1CCN2C(=O)c3ccccc3C2C(=O)Nc2ccc(F)cc21 (centres unmarked) | L6 | – | – | > 310 |
| N=C(N/N=C/c1cccc([N+](=O)[O-])c1)N/N=C/c1cccc([N+](=O)[O-])c1 | L6 | resazurin | 70 h | 17.7 |
| CN1C(=O)CCC(N2Cc3c(C#CC4CCN(C(=O)[C@H]5CC[C@H](NC(=O)[C@@H]6NC7(CCCCC7)[C@@]7(C(=O)Nc8cc(Cl)ccc87)[C@H]6c6cccc(Cl)c6F)CC5)CC4)cccc3C2=O)C1=O (some centres unmarked) | RS4-11 | – | – | 0.751 |
| COc1cc2nc(N3CCN(C(=O)c4ccco4)CC3)nc(N)c2cc1OC | HK-1 | MTT | 48 h | 30 |
| N#Cc1cc(C=NNC(=N)NN=Cc2ccc(F)c(C#N)c2)ccc1F | L6 | resazurin | 70 h | 5.95 |
